From ChEMBL document CHEMBL4261600 (Eur J Med Chem, 2018) come the findings set out here.

The IC50 is the concentration at which inhibition is half-maximal. The term AUC denotes concentration integrated over time. Read a low AUC as less exposure. For orientation: half-life means the time needed for the level to fall by half in the phase considered. For orientation: EC50 means the midpoint of the concentration-response curve.

Each structure is given as a SMILES string. Calls of active or inactive are those of the source.

One series has as its target CDK7/Cyclin H/MNAT1 (Homo sapiens, UniProt P50613). In words: Inhibition of recombinant full length His-tagged human CDK7/cyclin H/MNAT1 expressed in baculovirus expression system.
For series [1], the target named is MAP kinase-interacting serine/threonine-protein kinase 2 (Homo sapiens) (UniProt Q9HBH9). As to the kind of experiment: Binding affinity to wild-type human partial length MKNK2 (G63 to S388 residues) expressed in mammalian expression system assessed as remaining unbound target protein level at 1000 nM by Kinomescan method relative to control.
In series [2] the target is Cyclin-dependent kinase 17 (Homo sapiens) (UniProt Q00537). As to the kind of experiment: Binding affinity to wild-type human full length PCTK2 (M1 to F523 residues) expressed in bacterial expression system assessed as remaining unbound target protein level at 1000 nM by Kinomescan method relative to control. The method, boiled down:
(§1)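 KINOMEscan competition binding profile across a panel of 468 kinases and mutants, with the inhibitor tested at a single concentration of 1 μM. Binding is reported as percent of control, meaning signal relative to a DMSO control.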

Series [3] concerns the target Casein kinase I isoform delta (Homo sapiens) (UniProt P48730). As to the kind of experiment: Binding affinity to wild-type human full length CSNK1D (M1 to K409 residues) expressed in bacterial expression system assessed as remaining unbound target protein level at 1000 nM by Kinomescan method relative to control. An outline of the steps: (§2)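 KINOMEscan competitive binding profile at 1 μM inhibitor. Remaining target binding reported as percent of DMSO control.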

In series [4] the target is Vascular endothelial growth factor receptor 1 (Homo sapiens) (UniProt P17948). In words: Binding affinity to wild-type human partial length FLT1 (R781 to F1239 residues) expressed in bacterial expression system assessed as remaining unbound target protein level at 1000 nM by Kinomescan method relative to control.
Series [5] relates to Epidermal growth factor receptor (Homo sapiens), P00533 [UNDEFINED MUTATION]. In words: Binding affinity to human partial length EGFR L747-E749del/A750P mutant expressed in bacterial expression system assessed as remaining unbound target protein level at 1000 nM by Kinomescan method relative to control. An outline of the steps: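 KINOMEscan competition-binding profiling across the panel of 468 kinases and mutants, with inhibitor tested at 1 μM. Binding is expressed as percent of control, with DMSO as the reference control.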

Series [6] has as its target T1, Cyclin-dependent kinase 9 (Homo sapiens, UniProt P50750). In words: Binding affinity to wild-type human full length CDK9 (M1 to F372 residues) expressed in bacterial expression system assessed as remaining unbound target protein level at 1000 nM by Kinomescan method relative to control. An outline of the steps: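 KINOMEscan competition binding panel run at 1 μM inhibitor; binding reported as percent of DMSO control (remaining target bound versus vehicle).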

The target of series [7] is Ephrin type-A receptor 4 (Homo sapiens) (UniProt P54764). As to the kind of experiment: Binding affinity to wild-type human partial length EPHA4 (T601 to R897 residues) expressed in bacterial expression system assessed as remaining unbound target protein level at 1000 nM by Kinomescan method relative to control.
The target of series [8] is Tyrosine-protein kinase ABL2 (Homo sapiens) (UniProt P42684). As to the kind of experiment: Binding affinity to wild-type human ABL2 (A248 to G542 residues) expressed in bacterial expression system assessed as remaining unbound target protein level at 1000 nM by Kinomescan method relative to control. An outline of the steps: as §2
The next series has as its system Canis familiaris. In words: AUC (0 to infinity) in beagle dog at 2 mg/kg, iv by LC-MS/MS analysis. In kind it is ADME, organism-based, Canis lupus familiaris. Set-up: dose 2 mg/kg, route intravenous, time infinity. As to conditions: in vivo. An outline of the steps: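 Non-compartmental PK. Male SD rats 190-210 g, mice and beagle dogs acclimatized one week, fasted 12 h with water, split into iv and po groups (mice 48, rats 6, dogs 6). iv 3/3/2 mg/kg (mice/rats/dogs); po 10/20/10 mg/kg; vehicle DMSO in 5% glucose water. Blood at 2 or 5 to 720 min; plasma protein-precipitated with methanol, caffeine internal standard, LC-MS/MS.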

Series [9] deals with Tyrosine-protein kinase CSK (Homo sapiens) (UniProt P41240). As to the kind of experiment: Binding affinity to wild-type human full length CSK (M1 to L450 residues) expressed in bacterial expression system assessed as remaining unbound target protein level at 1000 nM by Kinomescan method relative to control. The method, boiled down: as §2
For series [10], the target named is Ephrin type-B receptor 1 (Homo sapiens) (UniProt P54762). In words: Binding affinity to wild-type human partial length EPHB1 (P589 to T911 residues) expressed in bacterial expression system assessed as remaining unbound target protein level at 1000 nM by Kinomescan method relative to control.
Series [11] deals with Phosphatidylinositol 4,5-bisphosphate 3-kinase catalytic subunit delta isoform (Homo sapiens) (UniProt O00329). In words: Binding affinity to wild-type human partial length PIK3CD (R108 to Q1044 residues) expressed in mammalian expression system assessed as remaining unbound target protein level at 1000 nM by Kinomescan method relative to control.
The target in series [12] is Uncharacterized serine/threonine-protein kinase SBK3 (Homo sapiens) (UniProt P0C264). In words: Binding affinity to wild-type human partial length SgK110 (L22 to R329 residues) expressed in bacterial expression system assessed as remaining unbound target protein level at 1000 nM by Kinomescan method relative to control.
The target in series [13] is T1, Cyclin-dependent kinase 9. In words: Inhibition of CDK9 in human MEC1 cells assessed as decrease in phosphorylation at Thr 186 residues up to 3 uM after 2 hrs by immunoblotting analysis. In kind it is cell-based.
In series [14] the target is MAP kinase-activated protein kinase 2 (Homo sapiens) (UniProt P49137). As to the kind of experiment: Binding affinity to wild-type human partial length MAPKAPK2 (V48 to D345 residues) expressed in bacterial expression system assessed as remaining unbound target protein level at 1000 nM by Kinomescan method relative to control. An outline of the steps: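 KINOMEscan binding panel of 468 kinases/mutants. Inhibitor was tested at a single concentration of 1 μM. Binding is reported as percent of control, defined relative to a DMSO control.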

Series [15] in a line: Half life in mouse at 10 mg/kg, po by LC-MS/MS analysis. As to conditions: in vivo. It counts as ADME, organism-based.
Series [16] is described as follows: Half life in Sprague-Dawley rat at 20 mg/kg, po by LC-MS/MS analysis. In kind it is ADME, organism-based. As to conditions: in vivo.
The target of series [17] is Death-associated protein kinase 2 (Homo sapiens) (UniProt Q9UIK4). In words: Binding affinity to wild-type human full length DAPK2 (M1 to S370 residues) expressed in bacterial expression system assessed as remaining unbound target protein level at 1000 nM by Kinomescan method relative to control. The method, boiled down: as §1
The target in series [18] is Muscle, skeletal receptor tyrosine-protein kinase (Homo sapiens) (UniProt O15146). As to the kind of experiment: Binding affinity to wild-type human partial length MUSK (M553 to V869 residues) expressed in bacterial expression system assessed as remaining unbound target protein level at 1000 nM by Kinomescan method relative to control.
For series [19], the target named is T1, Cyclin-dependent kinase 9. As to the kind of experiment: Inhibition of CDK9 in human MEC1 cells assessed as decrease in RNA polymerase 2 phosphorylation at Ser 2 residues in CTD domain after 2 hrs by immunoblotting analysis. It counts as cell-based. On the technique in general: A western blot detects proteins with antibodies after separation by electrophoresis.

Series [20] deals with Calcium/calmodulin-dependent protein kinase type II subunit gamma (Homo sapiens) (UniProt Q13555). In words: Binding affinity to wild-type human partial length CAMK2G (R9 to A303 residues) expressed in bacterial expression system assessed as remaining unbound target protein level at 1000 nM by Kinomescan method relative to control. The method, boiled down: as §1

T1 sequence (P50750 whole entry, the tested form may be a part): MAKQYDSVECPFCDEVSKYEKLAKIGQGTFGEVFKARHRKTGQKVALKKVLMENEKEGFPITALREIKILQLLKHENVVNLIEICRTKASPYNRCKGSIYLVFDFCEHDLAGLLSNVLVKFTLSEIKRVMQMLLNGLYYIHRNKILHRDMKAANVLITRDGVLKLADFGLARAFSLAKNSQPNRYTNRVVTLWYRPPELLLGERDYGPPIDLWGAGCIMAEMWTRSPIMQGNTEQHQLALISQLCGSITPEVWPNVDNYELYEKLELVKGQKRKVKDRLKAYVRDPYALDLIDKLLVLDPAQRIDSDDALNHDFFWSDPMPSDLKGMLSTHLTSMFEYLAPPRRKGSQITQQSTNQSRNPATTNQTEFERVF
Muscle, skeletal receptor tyrosine-protein kinase (Homo sapiens), sequence (O15146 whole entry, the tested form may be a part): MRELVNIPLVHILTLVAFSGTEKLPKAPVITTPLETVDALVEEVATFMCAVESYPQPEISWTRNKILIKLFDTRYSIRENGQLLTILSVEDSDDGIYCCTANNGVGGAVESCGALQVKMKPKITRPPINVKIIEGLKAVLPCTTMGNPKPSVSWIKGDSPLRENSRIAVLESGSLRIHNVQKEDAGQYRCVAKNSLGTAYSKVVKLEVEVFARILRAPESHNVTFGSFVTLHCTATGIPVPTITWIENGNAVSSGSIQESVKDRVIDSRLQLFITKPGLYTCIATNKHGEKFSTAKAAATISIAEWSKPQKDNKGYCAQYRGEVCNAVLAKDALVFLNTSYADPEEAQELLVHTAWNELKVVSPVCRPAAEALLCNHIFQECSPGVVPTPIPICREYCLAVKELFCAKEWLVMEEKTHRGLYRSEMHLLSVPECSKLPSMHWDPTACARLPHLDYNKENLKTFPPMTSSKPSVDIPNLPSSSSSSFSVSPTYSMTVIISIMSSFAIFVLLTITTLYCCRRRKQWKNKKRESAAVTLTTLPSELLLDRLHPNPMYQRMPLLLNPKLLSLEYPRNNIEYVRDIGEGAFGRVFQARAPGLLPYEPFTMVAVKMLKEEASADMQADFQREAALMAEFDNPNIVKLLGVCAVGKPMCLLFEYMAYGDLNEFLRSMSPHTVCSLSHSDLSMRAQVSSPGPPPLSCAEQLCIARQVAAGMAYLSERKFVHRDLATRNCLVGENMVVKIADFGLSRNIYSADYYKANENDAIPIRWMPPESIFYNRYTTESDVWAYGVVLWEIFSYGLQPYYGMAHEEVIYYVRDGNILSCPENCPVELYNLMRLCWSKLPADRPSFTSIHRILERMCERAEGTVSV
Tyrosine-protein kinase CSK (Homo sapiens), sequence (P41240 2-450 limits assumed): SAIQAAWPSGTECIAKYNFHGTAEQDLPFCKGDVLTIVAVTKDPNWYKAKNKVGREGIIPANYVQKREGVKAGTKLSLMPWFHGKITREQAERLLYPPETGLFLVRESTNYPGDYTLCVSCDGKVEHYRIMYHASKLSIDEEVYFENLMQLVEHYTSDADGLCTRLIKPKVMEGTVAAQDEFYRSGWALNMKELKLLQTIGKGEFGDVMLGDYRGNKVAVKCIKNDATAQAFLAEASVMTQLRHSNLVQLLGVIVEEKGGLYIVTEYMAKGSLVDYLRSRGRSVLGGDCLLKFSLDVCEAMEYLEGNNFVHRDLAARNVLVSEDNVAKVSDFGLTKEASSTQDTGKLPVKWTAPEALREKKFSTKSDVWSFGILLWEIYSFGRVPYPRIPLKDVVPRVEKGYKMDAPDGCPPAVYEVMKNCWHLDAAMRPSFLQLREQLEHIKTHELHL
MAP kinase-activated protein kinase 2 (Homo sapiens), sequence (P49137 whole entry, looked up, the tested form may be a part): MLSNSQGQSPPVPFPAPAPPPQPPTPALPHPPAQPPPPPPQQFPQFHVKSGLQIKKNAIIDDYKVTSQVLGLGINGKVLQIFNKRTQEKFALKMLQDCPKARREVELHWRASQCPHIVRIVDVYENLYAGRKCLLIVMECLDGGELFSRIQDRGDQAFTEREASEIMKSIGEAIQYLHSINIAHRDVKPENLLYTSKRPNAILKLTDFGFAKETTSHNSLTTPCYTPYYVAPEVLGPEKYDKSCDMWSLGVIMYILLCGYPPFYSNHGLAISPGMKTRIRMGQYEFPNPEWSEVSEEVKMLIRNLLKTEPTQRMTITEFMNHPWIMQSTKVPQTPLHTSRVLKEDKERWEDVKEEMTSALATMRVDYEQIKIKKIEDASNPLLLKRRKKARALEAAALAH
Uncharacterized serine/threonine-protein kinase SBK3 (Homo sapiens), sequence (P0C264 whole entry, the tested form may be a part): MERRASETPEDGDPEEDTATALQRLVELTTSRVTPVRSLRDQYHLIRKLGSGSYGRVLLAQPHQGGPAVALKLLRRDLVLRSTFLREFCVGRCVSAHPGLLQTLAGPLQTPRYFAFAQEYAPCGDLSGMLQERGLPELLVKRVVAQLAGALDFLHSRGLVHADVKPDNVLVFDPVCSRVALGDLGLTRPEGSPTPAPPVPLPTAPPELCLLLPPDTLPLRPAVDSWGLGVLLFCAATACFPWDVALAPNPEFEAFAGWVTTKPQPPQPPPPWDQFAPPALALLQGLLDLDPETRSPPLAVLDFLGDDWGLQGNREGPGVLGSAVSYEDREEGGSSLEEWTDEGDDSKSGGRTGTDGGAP
Vascular endothelial growth factor receptor 1 (Homo sapiens), sequence (P17948 whole entry, the tested form may be a part): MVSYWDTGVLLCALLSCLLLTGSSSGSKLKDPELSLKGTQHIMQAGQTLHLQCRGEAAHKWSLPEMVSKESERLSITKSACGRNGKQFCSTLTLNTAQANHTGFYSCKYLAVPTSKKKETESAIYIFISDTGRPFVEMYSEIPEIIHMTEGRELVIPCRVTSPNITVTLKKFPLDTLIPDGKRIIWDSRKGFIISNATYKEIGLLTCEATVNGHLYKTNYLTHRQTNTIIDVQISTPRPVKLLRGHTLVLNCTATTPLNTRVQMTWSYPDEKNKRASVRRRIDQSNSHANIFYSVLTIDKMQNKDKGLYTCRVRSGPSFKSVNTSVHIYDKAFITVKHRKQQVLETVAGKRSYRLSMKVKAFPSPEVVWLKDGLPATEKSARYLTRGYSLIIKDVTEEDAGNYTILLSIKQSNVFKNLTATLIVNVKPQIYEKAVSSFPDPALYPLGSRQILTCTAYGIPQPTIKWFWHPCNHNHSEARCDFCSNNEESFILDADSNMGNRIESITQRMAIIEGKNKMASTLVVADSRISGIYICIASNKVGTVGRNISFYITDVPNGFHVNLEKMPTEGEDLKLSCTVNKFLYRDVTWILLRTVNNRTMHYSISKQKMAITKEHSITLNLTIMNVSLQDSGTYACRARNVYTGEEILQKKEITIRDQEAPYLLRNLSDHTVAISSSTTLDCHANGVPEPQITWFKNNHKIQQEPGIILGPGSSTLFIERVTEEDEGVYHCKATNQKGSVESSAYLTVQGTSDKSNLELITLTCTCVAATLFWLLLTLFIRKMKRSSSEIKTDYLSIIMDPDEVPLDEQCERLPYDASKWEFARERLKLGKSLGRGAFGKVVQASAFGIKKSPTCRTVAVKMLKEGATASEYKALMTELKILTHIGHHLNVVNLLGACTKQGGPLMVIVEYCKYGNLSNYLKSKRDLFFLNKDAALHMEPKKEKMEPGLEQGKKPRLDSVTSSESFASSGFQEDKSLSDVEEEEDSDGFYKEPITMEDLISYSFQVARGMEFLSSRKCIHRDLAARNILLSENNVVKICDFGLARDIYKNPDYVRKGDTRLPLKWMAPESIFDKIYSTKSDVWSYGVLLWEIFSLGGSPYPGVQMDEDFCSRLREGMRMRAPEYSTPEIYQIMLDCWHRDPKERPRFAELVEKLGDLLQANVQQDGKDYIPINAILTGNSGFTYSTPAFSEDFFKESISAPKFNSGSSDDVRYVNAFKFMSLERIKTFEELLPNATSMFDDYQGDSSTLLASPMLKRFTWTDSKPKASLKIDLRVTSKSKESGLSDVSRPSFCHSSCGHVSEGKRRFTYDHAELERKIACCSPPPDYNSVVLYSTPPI
Tyrosine-protein kinase ABL2 (Homo sapiens), sequence (P42684 whole entry, the tested form may be a part): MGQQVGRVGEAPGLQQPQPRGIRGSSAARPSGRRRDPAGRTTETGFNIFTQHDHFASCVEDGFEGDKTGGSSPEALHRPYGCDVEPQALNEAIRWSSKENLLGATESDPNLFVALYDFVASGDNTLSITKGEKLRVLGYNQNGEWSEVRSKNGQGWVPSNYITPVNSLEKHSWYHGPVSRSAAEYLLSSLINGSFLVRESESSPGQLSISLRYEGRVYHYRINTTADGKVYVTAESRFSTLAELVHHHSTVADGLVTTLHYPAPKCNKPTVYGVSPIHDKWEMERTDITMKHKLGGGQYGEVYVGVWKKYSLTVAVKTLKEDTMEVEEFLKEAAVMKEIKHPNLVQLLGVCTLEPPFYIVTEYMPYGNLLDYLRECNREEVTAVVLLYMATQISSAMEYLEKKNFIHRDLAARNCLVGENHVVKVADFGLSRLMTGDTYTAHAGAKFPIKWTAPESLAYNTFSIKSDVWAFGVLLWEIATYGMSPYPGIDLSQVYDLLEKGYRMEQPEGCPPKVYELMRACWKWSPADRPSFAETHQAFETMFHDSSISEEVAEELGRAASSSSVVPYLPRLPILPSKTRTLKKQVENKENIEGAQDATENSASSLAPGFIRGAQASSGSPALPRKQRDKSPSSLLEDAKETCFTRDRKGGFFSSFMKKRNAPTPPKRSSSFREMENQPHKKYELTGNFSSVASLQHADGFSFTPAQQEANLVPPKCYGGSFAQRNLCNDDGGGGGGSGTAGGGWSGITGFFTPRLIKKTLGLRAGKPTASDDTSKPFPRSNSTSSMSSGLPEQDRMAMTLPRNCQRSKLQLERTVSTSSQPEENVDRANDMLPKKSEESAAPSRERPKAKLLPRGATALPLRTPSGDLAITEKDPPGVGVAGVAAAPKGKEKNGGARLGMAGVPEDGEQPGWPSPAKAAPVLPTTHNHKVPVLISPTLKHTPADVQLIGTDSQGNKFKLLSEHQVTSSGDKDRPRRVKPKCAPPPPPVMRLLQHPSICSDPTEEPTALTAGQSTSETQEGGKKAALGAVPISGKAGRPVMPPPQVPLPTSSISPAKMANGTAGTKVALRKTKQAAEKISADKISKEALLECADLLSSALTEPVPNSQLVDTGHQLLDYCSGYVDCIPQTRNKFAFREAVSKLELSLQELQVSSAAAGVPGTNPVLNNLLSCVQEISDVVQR

`COCCN[C@H]1CC[C@H](Nc2cc(-c3csc(NCC4(C#N)CCOCC4)n3)c(Cl)cn2)CC1`: on CDK7/Cyclin H/MNAT1, the IC50 worked out at 1720 nM. Further, the Activity in series [1] worked out at 97%; in series [2], 32%; in series [3], 66%; in series [4], 98%; in [5], 92%; in series [6], 0.9%. Also, the Activity is 96% in series [7]; 77% in series [8]; 95% in series [9]; 88% in series [10]; 85% in [11]; 89% in series [12]. Besides, the Activity in [14] amounted to 99%; in series [17], 95%; in [18], 100%; in series [20], 99%. Also, the AUC in the series on Canis familiaris was determined as 3121.69 ng·h/mL. Moreover, in series [13], the inhibition result is “inactive”. Further, the half-life in series [15] was 1.55 h; in series [16] it was 3.37 h. The half-maximal effective concentration (EC50) in series [19] is less than 100 nM. In series [19], the inhibition result is “Dose-dependent effect”.
